# Experimental data reported in ChEMBL document CHEMBL1140291, “Quinic acid derivatives as sialyl Lewis(x)-mimicking selectin inhibitors: design, synthesis, and crystal structure in complex with E-selectin” (J Med Chem, 2005).
# Key:
# P-selectin = target: T1, P-selectin (Homo sapiens, UniProt P16109); assay: Inhibitory concentration against selectin P in Biacore assay
# T1 sequence (P16109 whole entry): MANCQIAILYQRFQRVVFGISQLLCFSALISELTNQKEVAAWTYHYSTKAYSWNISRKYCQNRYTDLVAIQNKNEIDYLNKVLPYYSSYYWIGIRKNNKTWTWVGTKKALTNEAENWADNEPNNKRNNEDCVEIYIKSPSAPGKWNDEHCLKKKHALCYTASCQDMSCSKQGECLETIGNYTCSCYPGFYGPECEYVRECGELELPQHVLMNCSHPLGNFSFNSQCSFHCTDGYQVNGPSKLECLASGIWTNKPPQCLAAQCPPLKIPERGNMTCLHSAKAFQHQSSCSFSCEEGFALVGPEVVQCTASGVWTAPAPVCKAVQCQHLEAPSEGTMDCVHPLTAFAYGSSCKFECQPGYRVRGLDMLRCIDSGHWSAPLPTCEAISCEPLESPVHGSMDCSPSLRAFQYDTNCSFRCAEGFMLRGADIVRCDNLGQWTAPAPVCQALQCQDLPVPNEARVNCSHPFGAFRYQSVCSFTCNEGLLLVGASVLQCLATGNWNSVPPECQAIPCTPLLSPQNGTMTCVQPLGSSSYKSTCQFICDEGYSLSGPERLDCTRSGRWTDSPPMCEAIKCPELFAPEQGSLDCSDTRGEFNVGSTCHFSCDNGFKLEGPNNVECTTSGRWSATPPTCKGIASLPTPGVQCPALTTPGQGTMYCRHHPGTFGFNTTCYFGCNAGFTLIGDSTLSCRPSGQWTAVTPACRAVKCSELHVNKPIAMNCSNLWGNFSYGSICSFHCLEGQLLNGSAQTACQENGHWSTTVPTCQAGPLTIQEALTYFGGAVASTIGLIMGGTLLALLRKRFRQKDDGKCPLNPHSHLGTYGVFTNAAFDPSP
# How it was run: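 SPR at 25 °C. Biotinylated monomeric truncated human PSGL-1 (19ek) was immobilised on a streptavidin chip. Compounds were preincubated 1 h with 500 nM monomeric P-selectin (P-LE) in HEPES/NaCl/1 mM CaCl2/MgCl2/0.05% P40/10% DMSO, then injected at 0–6 mM in duplicate, at least two runs. IC50 was extrapolated from the RU vs concentration plot after blank and reference subtraction.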
# [1] = (§1) Anti-inflammatory activity as selectin-mediated rolling of human neutrophils on stimulated human umbilical vein endothelial cells; format: functional, cell-based; conditions: endothelial cell
# How it was run: (§2)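 Parallel plate flow chamber; human neutrophils rolled over confluent HUVEC monolayers activated with […] just before the run to raise surface P-selectin. Rolling cells counted by digital imaging/videotape, averaged over 10 fields on each of three monolayers per test article. Active compounds titrated for IC50. Glycyrrhizin trisodium salt as positive control.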
# [2] = Maximum concentration observed in rat ( 20 mg/kg iv ); format: ADME, organism-based; parameters: dose 20 mg/kg, route intravenous; conditions: in vivo
# How it was run: (§3)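 Single 20 mg/kg iv bolus (10 mg/mL in 50% DMSO/50% PEG400). Blood drawn at 5 min and 0.5, 0.75, 1, 2, 4, 7, 24 h, with saline replacing lost volume. Plasma precipitated with CH3CN and analysed by LC/MS. Linear trapezoid noncompartmental analysis.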
# [3] = Area under curve in rat ( 20 mg/kg iv ); format: ADME, organism-based; parameters: dose 20 mg/kg, route intravenous; conditions: in vivo; how it was run: as §3
# [4] = Clearance observed in rat ( 20 mg/kg iv ); format: ADME, organism-based; parameters: dose 20 mg/kg, route intravenous; conditions: in vivo; how it was run: as §3
# [5] = as §1; format: functional, cell-based; conditions: endothelial cell; remark: listed apart in the source
# How it was run: as §2, with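 “article.” for “article. Active compounds titrated for IC50.”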
IC50 (P-selectin) [mM],IC50 [1] [µM],Cmax [2] [µM],AUC [3] [µM·h],clearance [4] [mL/min/kg],IC50 [5] [mM],SMILES
10,625,212,219,4,–,O=C(O)[C@]1(OCc2ccc(-c3ccccc3C(F)(F)F)cc2)C[C@@H](O)[C@@H](O)[C@H](O)C1
≤ 0.002,–,–,–,–,1,O=C(O)[C@]1(OCc2ccccc2-c2cccc3c2Sc2ccccc2S3)C[C@@H](O)[C@@H](O)[C@H](O)C1
